STAT1 act-1: increases IFN-gamma driven STAT1 reporter signal; NIH 3T3 STAT1-luciferase reporter, luminescence; 100% = IFN-gamma alone, no compound; activation (% of control), % at 5.5 µM; 200,000 compounds, 2.6% hits; AID 932;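 active = activation above the screen-wide mean activation plus 3 SD, cut at about 130% in these data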
STAT3 act-1: STAT3 signaling activation; U3A cells, IL-6 STAT3-luciferase reporter, luminescence; 100% = signal with IL-6 EC80 alone; AID 871; activation (% of control), % at 5.6 µM; 190,000 compounds, 0.91% hits;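 active = activation above the screen-wide mean of compound activation plus 3 SD, cut at about 130% in these data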
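Material: STAT3-luciferase reporter U3A cells; Probe or stimulus: IL-6 (33 ng/mL); Incubation: compound pre-incubation 1 h before IL-6, then 6 h stimulation at 37 °C; Technique: luminescence from STAT3-driven luciferase reporter; Evaluation: % activation versus median of IL-6-stimulated wells; Controls: IL-6-only high control.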
NF-kB expr up: raises NF-kB expression in human neuronal cells. 190,000 compounds, 1.6% hits. fold change at 12.5 µM. AID 1239. NF-kB reporter expression; stronger effect = higher value; in the data active = fold change above about 3.3
APP 5'UTR act: APP 5'UTR luciferase reporter activation; SH-SY5Y APP 5'UTR luciferase reporter, luminescence; zero percent = DMSO vehicle wells; activation, % at 2 µM; 190,000 compounds, 1% hits;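 active = activation above a set limit, based on mean plus 3 SD of controls, cut at about 140% in these data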
STAT1 blocker: inhibitors of IFN-gamma induced STAT1 signaling | NIH 3T3 STAT1-luciferase reporter, luminescence | inhibition, % at 5.5 µM | 200,000 compounds, 0.35% hits;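 active = inhibition above a set limit, the mean inhibition across all tested compounds plus 3 SD, cut at about 34% in these data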
STAT3 inh: STAT3 signaling inhibition; U3A cells, IL-6 STAT3-luciferase reporter, luminescence; host cell line lacks STAT1; inhibition, % at 5.5 µM; 190,000 compounds, 0.89% hits; AID 862;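 active = inhibition above the mean inhibition across all screened compounds plus 3 SD, cut at about 44% in these data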
STAT3 act-2: STAT3 activation, confirmation assay; potentiation (% of control), % at 5.7 µM; shares compounds with STAT3 act-1; 1,200 compounds, 64% hits; AID 1267; U3A STAT3-luciferase reporter, IL-6 potentiation, luminescence; U3A cells lack STAT1; 100 means same as IL-6 alone;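 active = percent activation of the STAT3 luciferase reporter above a set limit taken from the earlier primary screen, cut at about 130% in these data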
NFkB act STAT3ct: NF-kappaB activation in STAT3 activator counter-screen | human cells, NF-kappaB reporter activation | 1,200 compounds, 11% hits | shares compounds with STAT3 act-1 | activation (% of control), % at 5.7 µM; in the data active = activation above about 120%;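 also: reporter induced by TNF-alpha stimulation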
STAT1 act-2: counter-screen for STAT3 activators: STAT1 activation; AID 1318; activation (% of control), % at 5.7 µM; shares compounds with STAT3 act-1; NIH 3T3 STAT1-luciferase reporter, IFN-gamma, luminescence; 1,200 compounds, 13% hits;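 active = activation above the solvent-only control well mean plus 3 SD, set per screening run, cut at about 120% in these data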
Numbers stand for hits; - = inactive; . = no result shown. Most compounds without a hit are left out; they make up all but 5.1% or so of the library.

SMILES	STAT1 act-1	STAT3 act-1	NF-kB expr up	APP 5'UTR act	STAT1 blocker	STAT3 inh	STAT3 act-2	NFkB act STAT3ct	STAT1 act-2
O=C1CCCCCN1Cc1nnc(SCc2nc3ccccc3s2)n1-c1ccccn1	-	139.8	-	-	-	-	150.6	128.5	144.9
Cc1ccccc1C(=O)Nc1ccccn1	-	-	-	-	-	-	.	.	.
O=C(Nc1ccccn1)c1c(O)c2cccc3c2n(c1=O)CCC3	-	157	-	-	-	-	146	-	-
Cc1ccc(S(=O)(=O)/N=C(/c2ccc(F)cc2)N2CCCCC2)cc1	-	-	-	-	-	-	.	.	.
O=C(N/N=C/c1ccc(-c2cccc([N+](=O)[O-])c2)o1)c1cccs1	-	137.3	-	-	-	-	-	-	-
O=C(N/N=C/c1cn(-c2ccccc2)nc1-c1cccs1)c1ccncc1	-	-	-	-	-	-	.	.	.
Cc1cnc(NC(=O)c2c(O)c3cccc4c3n(c2=O)CCC4)s1	-	165.4	-	-	-	-	148.8	-	-
COC(=O)c1sccc1NC(=O)c1cc2c(s1)CCCC2	-	170.2	-	-	-	-	145.6	-	-
COc1ccc(C2C3C(C)=NN=C3CC(C)(O)C2C(C)=O)cc1 (centres undefined)	-	-	-	-	-	-	.	.	.
COc1ccccc1Cc1nc(-c2ccc(Br)o2)no1	-	156	-	-	-	-	136	-	126
CCOC(=O)c1cnn(-c2ccccn2)c1N	-	-	-	-	-	-	.	.	.
O=C(O)COc1ccccc1/C=N/NC(=O)Cc1csc(Nc2cccc(C(F)(F)F)c2)n1	-	-	-	-	-	-	.	.	.
CCN(Cc1ccccc1)C(=O)Cn1c(=O)n(-c2ccc(OC)cc2OC)c(=O)c2c(C)c(C)sc21	-	-	-	-	-	-	.	.	.
Cc1nc(NC(=S)NC(=O)c2cccs2)ccc1Br	-	148.1	-	-	-	-	173.2	-	-
COc1cc(C(=O)N/N=C(\C)Cc2ccccc2)cc(OC)c1OC	-	143	-	-	-	-	-	-	-
O=C(N/N=C/c1cccnc1)C(O)(c1ccccc1)c1ccccc1	-	-	-	-	-	-	.	.	.
O=C(NC(=S)NCCCN1CCOCC1)c1cccc2ccccc12	-	-	-	-	-	-	.	.	.
O=C(Nc1cccc(F)c1)c1c(O)c2cccc3c2n(c1=O)CCC3	-	142.1	-	-	-	-	143.3	-	-
CCn1c(CSc2ncccn2)nnc1SCC(=O)N1CCc2ccccc21	-	148.4	-	-	-	-	-	-	-
COc1ccc(C2C(C(=O)NCc3ccccn3)CCC(=O)N2c2cc(OC)c(OC)c(OC)c2)cc1 (centres undefined)	-	-	-	-	-	-	.	.	.
C=CCn1c(SCc2ccc(C#N)cc2)nnc1-c1ccc(C)cc1	-	-	-	-	-	-	.	.	.
CCOc1ccc(/C=N/NC(=O)CC(=O)NCc2ccccc2)cc1	-	-	-	-	-	-	.	.	.
CCOc1ccccc1NC(=O)c1nc(-c2ccccc2)oc1C	-	141.5	-	-	-	-	-	-	-
O=C(CCN1C(=O)c2ccccc2C1=O)Nc1ccc(-c2cn3ccsc3n2)cc1	-	-	-	-	-	-	.	.	.
c1ccc(CN=C2NN=C(c3cc4ccccc4o3)CS2)cc1	-	-	-	-	-	-	.	.	.
SMILES	STAT1 act-1	STAT3 act-1	NF-kB expr up	APP 5'UTR act	STAT1 blocker	STAT3 inh	STAT3 act-2	NFkB act STAT3ct	STAT1 act-2
FC(F)(F)c1cc(Oc2ccccc2Cl)nc(-c2ccccn2)n1	-	-	-	-	-	-	.	.	.
FC(F)(F)c1ccc(C2Nc3cccc4cccc(c34)N2)cc1	-	142	-	-	-	-	160	-	-
CC1=NOC(=O)/C1=C\c1ccc(-c2ccc(Br)cc2)o1	-	136	-	-	-	-	-	-	-
O=C(Cc1cccs1)N/N=C\c1ccc(O)cc1	-	142.3	-	-	-	-	-	122.6	150.7
COC(=O)CSc1cc(C)nc2ccc(OC)cc12	-	-	-	-	-	-	.	.	.
CC(=O)c1cccc2c(O)c(C3=Nc4ccccc4C3=O)[nH]c12	-	138	4.1	-	-	-	152	136	181
COc1ccc(C(=O)/C=C(\C)Nc2ccc3c(c2)OCO3)cc1	-	-	-	-	-	-	.	.	.
COc1cccc(-c2nnc3n2N=C(C(C)(C)C)CS3)c1	-	204	-	-	-	-	184	-	-
COc1cc(-c2nnc(CSc3nc4ccccc4s3)o2)cc(OC)c1OC	-	137	-	-	-	-	-	-	-
O=c1oc2ccccc2c(O)c1/C=C1\C=Nc2ccccc21	-	161.0	-	-	-	-	151.8	-	-
CCN(CC)S(=O)(=O)c1ccc(NC(=O)c2ccccc2N(C)S(C)(=O)=O)cc1	-	-	-	-	-	-	.	.	.
COc1cccc(CC2(CO)CCCN(Cc3cc4ccccc4[nH]3)C2)c1 (centres undefined)	-	148	-	-	-	-	145	-	-
COC(=O)c1cn(NC(=O)Cc2c(F)cccc2Cl)c(=O)c2ccccc12	-	-	-	-	-	-	.	.	.
COCc1cc(=O)n2c(-c3ccccc3OC)n[nH]c2n1	-	144.5	-	-	-	-	159.4	-	-
Cc1ccc(N(CCC#N)C(=O)CN2C(=O)NC(Cc3ccccc3)C2=O)cc1 (centres undefined)	-	-	-	-	-	-	.	.	.
CCOC(=O)N1CCN(C(=O)C2CCN(Cc3nc(-c4ccccc4C)oc3C)CC2)CC1	-	-	-	.	-	-	.	.	.
COc1ccc(-c2csc(NC(=O)c3nc(-c4ccccc4)oc3C)n2)cc1	-	-	-	-	-	-	.	.	.
CC(C)(C)c1ccccc1NC(=O)c1c(O)c2cccc3c2n(c1=O)CC3	-	149	-	-	-	-	144	-	-
CCCOc1ccc(-c2nc(C#N)c(N3CCN(CC)CC3)o2)cc1	-	-	-	-	-	-	.	.	.
COc1cccc(OC)c1C(=O)NC(=S)Nc1ccc2c(c1)Cc1ccccc1-2	-	150	-	-	-	-	-	-	-
CC1=C(C)/C(=N\OS(=O)(=O)c2ccc(C)cc2)C=CC1=O	-	-	-	-	-	-	.	.	.
